38 compounds from ChEMBL document CHEMBL1240521, “Design and synthesis of biphenyl derivatives as mushroom tyrosinase inhibitors” (Bioorg Med Chem, 2010) can be followed below.

One experiment has as its target T1, Tyrosinase (Agaricus bisporus, UniProt O42713).
T1 sequence (O42713 whole entry): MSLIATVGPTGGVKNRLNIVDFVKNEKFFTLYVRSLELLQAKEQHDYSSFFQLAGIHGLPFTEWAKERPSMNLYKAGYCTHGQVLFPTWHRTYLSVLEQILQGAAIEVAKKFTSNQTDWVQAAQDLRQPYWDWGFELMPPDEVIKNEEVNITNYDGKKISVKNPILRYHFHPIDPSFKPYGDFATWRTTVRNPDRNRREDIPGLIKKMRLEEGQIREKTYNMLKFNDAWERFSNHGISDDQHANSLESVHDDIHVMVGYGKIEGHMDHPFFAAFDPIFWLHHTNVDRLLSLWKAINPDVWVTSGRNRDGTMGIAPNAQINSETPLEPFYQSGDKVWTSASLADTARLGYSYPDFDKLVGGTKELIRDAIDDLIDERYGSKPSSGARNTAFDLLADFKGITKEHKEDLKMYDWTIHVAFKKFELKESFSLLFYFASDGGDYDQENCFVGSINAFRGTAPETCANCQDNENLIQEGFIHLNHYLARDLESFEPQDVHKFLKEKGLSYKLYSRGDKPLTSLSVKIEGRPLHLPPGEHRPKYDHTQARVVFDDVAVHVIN
Kind of experiment: Competitive inhibition of mushroom tyrosinase after 30 mins by Lineweaver-Burke double reciprocal plot analysis. The method in brief: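 Inhibition type and Ki were determined with respect to L-tyrosine as substrate, using mushroom tyrosinase with dopachrome read-out at 492 nm. Incubation was 30 min at 37 °C in 25 mM PBS, pH 6.8.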
The compound `COc1cc(-c2ccc(C(=O)O)cc2)cc(OC)c1O` had a Ki of 38 µM. In the case of `COc1cc(-c2ccc(C(=O)O)c(O)c2)cc(OC)c1O`, the inhibitory constant (Ki) amounted to 15 µM. This Ki lies about 2.5-fold lower than the previous one. The same measure, in the same setting: in the case of `COc1cc(-c2ccc(C(=O)NCc3ccccc3)c(O)c2)cc(OC)c1O` it was 60 µM; in that of `CCCCNC(=O)c1ccc(-c2cc(OC)c(O)c(OC)c2)cc1`, 31 µM.

The target in another experiment is T1, Tyrosinase. The experiment is described as follows: Inhibition of mushroom tyrosinase after 30 mins.
Consider `COc1cc(-c2ccc(C)c(O)c2)cc(OC)c1OC`, for which the IC50 is > 2000 µM. With `COc1cc(-c2cc(F)cc(F)c2)cc(OC)c1OC`, the half-inhibitory concentration (IC50) is > 2000 µM.

Consider `COc1cc(-c2ccc(F)cc2F)cc(OC)c1OC`, for which the IC50 was > 2000 µM. For the compound `COc1cc(-c2ccc(F)c(F)c2)cc(OC)c1OC`, the half-inhibitory concentration (IC50) was > 2000 µM. With `COc1cc(-c2cccc(O)c2)cc(OC)c1OC`, the 50% inhibitory concentration (IC50) is > 2000 µM. Take `COc1cc(-c2ccccc2C)cc(OC)c1OC`: the half-inhibitory concentration (IC50) is > 2000 µM. Consider `COc1cc(-c2ccc(C=O)c(O)c2)cc(OC)c1O`, for which the concentration for half-maximal inhibition (IC50) turned out to be 60 µM. Regarding `COc1cc(-c2ccc(C)c(O)c2)cc(OC)c1O`, the IC50 worked out at 90 µM. This IC50 lies about 1.5-fold higher than the previous one.

Turning to `COc1cc(-c2cc(F)cc(F)c2)cc(OC)c1O`, the midpoint of inhibition, the IC50, lay at 80 µM. This IC50 and that of the compound before are within 1.5-fold of each other. For the compound `COc1cc(-c2ccc(F)cc2F)cc(OC)c1O`, the midpoint of inhibition, the IC50, lay at 60 µM.

The compound `COc1cc(-c2ccc(F)c(F)c2)cc(OC)c1O` showed an IC50 of 70 µM. The IC50 values of the last two compounds are within 1.5-fold of each other. For the compound `COc1cc(-c2cccc(OC)c2F)cc(OC)c1O`, the IC50 is 60 µM. The IC50 values of the last two compounds are within 1.5-fold of each other.

The compound `COc1cc(-c2cccc(O)c2F)cc(OC)c1O` returned an IC50 of 80 µM. The compound `COc1cc(-c2cccc(O)c2)cc(OC)c1O` showed an IC50 of 90 µM. Regarding `COc1cc(-c2ccccc2C)cc(OC)c1O`, the midpoint of inhibition, the IC50, lay at 170 µM. On the same count and under the same terms, next, `COc1cc(-c2ccc(C(=O)O)cc2)cc(OC)c1O`: 50 µM; `COc1cc(-c2ccc(C=O)c(OCc3ccccc3)c2)cc(OC)c1OC`: > 2000 µM; `COc1cc(-c2ccc(C=O)c(O)c2)cc(OC)c1OC`: > 2000 µM.

As to `COc1cc(-c2ccc(C(=O)O)c(OCc3ccccc3)c2)cc(OC)c1OC`, the half-maximal inhibitory concentration (IC50) is > 2000 µM.

As for `COc1cc(-c2ccc(C(=O)O)c(O)c2)cc(OC)c1OC`, the half-maximal inhibitory concentration (IC50) was > 2000 µM. For `CCOC(=O)c1ccc(-c2cc(OC)c(OC)c(OC)c2)cc1O`, the IC50 is > 2000 µM. Same read-out and setting: in the case of `COc1cc(-c2ccc(C(=O)NCc3ccccc3)c(OCc3ccccc3)c2)cc(OC)c1OC` it was > 2000 µM; in that of `COc1cccc(-c2cc(OC)c(OC)c(OC)c2)c1F`, > 2000 µM.

On to `COc1ccc(C(C)=O)cc1-c1cc(OC)c(OC)c(OC)c1`, for which the IC50 is > 2000 µM. Same read-out and setting: next, `COc1ccc(C(C)O)cc1-c1cc(OC)c(OC)c(OC)c1` (configuration not stated): > 2000 µM; `COc1cc(-c2cccc(OCc3ccccc3)c2)cc(OC)c1OC`: 550 µM. With `COc1cc(-c2ccc(C(=O)O)cc2)cc(OC)c1OC`, the IC50 is > 2000 µM. Take `CCCCNC(=O)c1ccc(-c2cc(OC)c(OC)c(OC)c2)cc1`: the half-inhibitory concentration (IC50) is > 2000 µM. For `COc1cc(-c2ccc(C(=O)NCc3ccccc3)cc2)cc(OC)c1OC`, the IC50 was > 2000 µM. On to `COc1cc(-c2ccc(O)c(OCc3ccccc3)c2)cc(OC)c1OC`, for which the concentration for half-maximal inhibition (IC50) came to 170 µM.

Compound `COc1cc(-c2ccc(C(=O)O)c(O)c2)cc(OC)c1O` displayed an IC50 of 20 µM. This IC50 is about 8.5-fold lower than that of the compound before. In the case of `CCOC(=O)c1ccc(-c2cc(OC)c(O)c(OC)c2)cc1O`, the IC50 stood at 50 µM. As to `COc1cc(-c2ccc(C(=O)NCc3ccccc3)c(O)c2)cc(OC)c1O`, the midpoint of inhibition, the IC50, lay at 30 µM. `COc1ccc(C(C)=O)cc1-c1cc(OC)c(O)c(OC)c1` registered an IC50 of 140 µM. Turning to `COc1ccc(C(C)O)cc1-c1cc(OC)c(O)c(OC)c1` (configuration not stated), inhibition was half-maximal at 190 µM (IC50). The IC50 values of the last two compounds are within 1.5-fold of each other.

For `CCCCNC(=O)c1ccc(-c2cc(OC)c(O)c(OC)c2)cc1`, it took 70 µM to reach half-maximal inhibition (IC50). Against the preceding compound, the IC50 is about 2.7-fold lower. The compound `COc1cc(-c2ccc(C(=O)NCc3ccccc3)cc2)cc(OC)c1O` showed a 50% inhibitory concentration (IC50) of 120 µM. Against the preceding compound, the IC50 is about 1.7-fold higher. The compound `COc1cc(-c2ccc(O[C@@H]3O[C@H](CO)[C@@H](O)[C@H](O)[C@H]3O)c(O)c2)cc(OC)c1O` [FORTUNEANOSIDE E] gave a 50% inhibitory concentration (IC50) of 140 µM. The IC50 values of the last two compounds are within 1.5-fold of each other.
